Source: PubChem (several laboratories)
MT1-MMP act inh: blocks activation of human MT1-MMP; P50281; HT1080 RFP-PRO-GFP cells, GFP/RFP ratio fluorescence, overnight; percent of plate control window, DMSO zero; GFP/RFP ratio change, % at 20 µM; 360,000 compounds, 0.061% hits; AID 651647;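 active means GFP/RFP ratio change of at least 30% with cell ATP level not reduced by more than half and red fluorescence within 50% of control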
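Test system: HT1080 RFP-PRO-GFP cells; Benchmarks: DMSO and RFP-L50D-GFP cell wells; Timing: cells overnight before dosing, compound overnight, 37 °C, 5% CO2; Compound: one 20 µM compound dose with 1% DMSO; Read-out: GFP/RFP fluorescence ratio.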
SENP1 FRET inh: SENP1 (human) catalytic domain inhibition. Q9P0U3. recombinant SENP1 catalytic domain, CyPet-SUMO1-YPet FRET cleavage. inhibition, % at 10 µM. 360,000 compounds, 0.21% hits;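 active means inhibition at least 30% at 10 µM, raw YFP signal under a set limit, fluorescence ratio 0.5 to 1.5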;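 further: 0% = enzyme with DMSO and 100% = no enzyme wells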
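Compound: 10 µM single point, 0.5% DMSO; Test system: hSENP1 catalytic domain, recombinant; Timing: 50 min reaction at room temperature; Technique: FRET, CFP and YFP emission; Control set: no-enzyme wells low, DMSO-plus-enzyme wells high control.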
Myeloid diff 2: promotes myeloid progenitor differentiation; ER-HoxA9 myeloid progenitors, lysozyme-GFP differentiation, flow cytometry; calls only at 10 µM; 360,000 compounds, 1% hits; AID 624256;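 active means normalized GFP-positive differentiation at or above the plate's own cutoff, the solvent-only control mean plus 3 SD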;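 further: cells exposed to compound for four days before flow analysis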
MIN6 prolif: inducers of beta-cell replication in MIN6 cells; MIN6 cells proliferation, ATPlite luminescence, 48 h; cells starved in 0.2% serum; 100% = growth in 10% serum; proliferation, % at 10 µM; 330,000 compounds, 0.29% hits; AID 2380;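 active means compounds whose signal lies at least 3.5 SD above the mean of all wells on their plate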;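 further: 0% = DMSO-treated cells in low-serum medium and 100% = 10% serum control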
DAGLB inh: blocks human DAGLB lipase activity | Q8NCG7 | HEK293T DAGLB membrane lysate, EnzChek fluorogenic substrate | inhibition, % at 5.17 µM | 340,000 compounds, 0.059% hits; in the data active means inhibition above about 34%;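 further: 0% = enzyme with vehicle and 100% = wells lacking enzyme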
NRP1-CendR mod: NRP-1/CendR interaction modulation. O14786. FAM-RPARPAR peptide binding to NRP-1, fluorescence polarization. inhibition, % at 25 µM. 360,000 compounds, 0.85% hits;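 active means inhibition or corrected inhibition above about 18%, plus a signal ratio from 0.5 to 1.5, limit read from the data, passing the limit was not always enough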
Target sequence (O14786 whole entry, looked up): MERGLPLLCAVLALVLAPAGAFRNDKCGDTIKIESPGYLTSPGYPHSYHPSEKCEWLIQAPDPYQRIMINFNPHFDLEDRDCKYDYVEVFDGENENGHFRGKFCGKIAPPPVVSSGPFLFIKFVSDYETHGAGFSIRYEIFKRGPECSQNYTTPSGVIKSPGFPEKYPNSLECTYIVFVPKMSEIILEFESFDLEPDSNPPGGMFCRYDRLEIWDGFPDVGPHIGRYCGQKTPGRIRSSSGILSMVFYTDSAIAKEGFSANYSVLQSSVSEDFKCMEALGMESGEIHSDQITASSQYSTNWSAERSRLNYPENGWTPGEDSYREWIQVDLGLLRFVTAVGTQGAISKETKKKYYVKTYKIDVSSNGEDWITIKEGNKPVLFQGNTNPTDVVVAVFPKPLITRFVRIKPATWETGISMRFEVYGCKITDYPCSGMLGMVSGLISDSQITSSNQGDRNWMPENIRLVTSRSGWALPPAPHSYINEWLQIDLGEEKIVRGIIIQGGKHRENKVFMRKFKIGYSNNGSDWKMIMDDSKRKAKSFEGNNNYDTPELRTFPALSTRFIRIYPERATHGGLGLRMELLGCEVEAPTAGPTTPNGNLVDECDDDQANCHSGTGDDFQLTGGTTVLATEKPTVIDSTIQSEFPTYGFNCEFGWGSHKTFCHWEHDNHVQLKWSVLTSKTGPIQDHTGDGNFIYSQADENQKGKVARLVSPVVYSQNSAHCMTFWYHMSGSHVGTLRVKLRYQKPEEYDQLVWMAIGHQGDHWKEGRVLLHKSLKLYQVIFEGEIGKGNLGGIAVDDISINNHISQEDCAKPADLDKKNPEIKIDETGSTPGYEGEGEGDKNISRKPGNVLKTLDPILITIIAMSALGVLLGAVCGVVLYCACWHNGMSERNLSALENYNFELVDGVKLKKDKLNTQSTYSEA
Myeloid diff CP1: compounds promoting myeloid differentiation; 2,300 compounds, 2% hits; shares compounds with Myeloid diff 2; ER-HoxA9 myeloid progenitors, GFP/Mac1 double-positive flow; calls only; AID 651706;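 active means share of green or green-and-red cells above 9 and 9% in run 1 or 4 and 3% in run 2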
GFP autofluor: flagged as fluorescent in myeloid differentiation counter-screen; shares compounds with Myeloid diff 2; ER-HoxA9 myeloid progenitors, no estrogen, GFP autofluorescence flow cytometry; vehicle wells 0%, positive control 100%; fluorescence response, % (no concentration beside the values); 2,300 compounds, 7.4% hits;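 active means over 5% cells positive for green fluorescent reporter, or over 2% positive for both it and APC stain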;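 further: range taken on the double positive population between DMSO and positive control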
Active calls of the source: *; i = inactive; ? = inconclusive; . = no result given; + = active, no number. Most compounds without a hit are left out; they make up all but 2.4% or so of the library.

SMILES	MT1-MMP act inh	SENP1 FRET inh	Myeloid diff 2	MIN6 prolif	DAGLB inh	NRP1-CendR mod	Myeloid diff CP1	GFP autofluor
COc1ccc(Nc2nc(C)cc(C)c2C#N)cc1	-5	1	i	-3	-3	5	.	.
COC(=O)c1cccc(C(=O)Nc2ccc(F)cc2)n1	1	2	i	-2	3	-10	i	0
CCCc1c(C)c2c(C)[nH]nc2oc1=O	3	-2	i	-5	-1	-9	.	.
COc1cc(CC(=O)OCC(=O)c2c[nH]c3ccccc23)cc(OC)c1OC	6	1	i	-5	0	-17	i	9.7*
CN(C)CCN(C(=O)c1cccs1)c1nc2cc3c(cc2s1)OCCO3	0	-1	i	-4	1	6	.	.
O=C(COC(=O)CNC(=O)c1ccccc1)Nc1ccc2c(c1)OCO2	-1	3	i	-1	2	-14	.	.
COCC(C)NCc1cccc(OC)c1OC (stereo unspecified)	-3	5	i	1	-2	11	i	0
Cc1ccc(/C=N/NC(=O)CNC(=O)COc2ccc(Cl)cc2)o1	1	0	+	0	0	18	i	0
O=C(CSc1ncnc2ccccc12)Nc1ccc2c(c1)OCO2	1	2	i	-1	-2	4	.	.
C[C@H]1CN([C@@H](C)CO)C(=O)CCCn2nncc2CO[C@H]1CN(C)C(=O)CCC(F)(F)F	-3	-1	i	.	-1	3	i	0
Cc1ccccc1CSc1nnc([C@@H]2CCCN2)o1	0	-1	i	-3	-9	6	.	.
CCOc1ccc(CCN2C(=S)N([C@@H](CC(C)C)CN3CCCC3CN3C(=S)NC[C@@H]3Cc3ccc(O)cc3)C[C@@H]2Cc2ccc(O)cc2)cc1 (stereo partly specified)	-4	1	i	.	0	-8	.	.
CC(C)c1c(C(=O)N/N=C/c2ccccc2OCc2c(F)cccc2Cl)nnn1-c1nonc1N	-7	2	?	-4	-4	13	.	.
COc1ccc(-n2c(=S)[nH]c3cc(C(=O)NCCCN4CCOCC4)ccc3c2=O)cc1	-1	0	i	0	0	5	.	.
Cc1nc(SCC(=O)NCC2CCCO2)c2cc(-c3ccccc3)sc2n1 (stereo unspecified)	5	-9	i	-5	-8	-4	i	0
COc1ccc2oc(C(=O)OCC(=O)N(Cc3ccccc3)C(C)(C)C)c(C)c2c1	-3	-10	i	-6	-7	6	.	.
Cc1ccc(S(=O)(=O)c2nc(S(C)(=O)=O)sc2N2CCOCC2)cc1	-1	0	i	9	1	5	i	0
Cc1cc(C(=O)CN2C(=O)C(=O)N(Cc3ccco3)C2=O)c(C)n1CCc1ccccc1	-6	-3	i	-6	-1	-4	.	.
COC(=O)C(NC(=O)CCC(=O)NC(C(=O)OC)c1ccccc1)c1ccccc1 (stereo unspecified)	-1	2	i	-4	1	-1	.	.
Cc1ccc(CCNC(=O)CCS(=O)(=O)c2ccc3nc(C)sc3c2)cc1	1	-2	i	-3	0	0	i	0
COc1ccccc1N1CCN(S(=O)(=O)CC23CCC(CC2=O)C3(C)C)CC1 (stereo unspecified)	-1	-1	i	-3	4	7	i	0
CCOC(=O)c1c(NC(=O)c2nn(CC)cc2Br)c(C#N)cn1-c1ccccc1	-2	0	+	-3	-1	-5	+	0
CC(C)C[C@H](NC(=O)N1CCn2c1nc1ccccc12)C(=O)N[C@@H](Cc1ccccc1)C(=O)O	-1	0	i	-1	0	0	.	.
COc1ccccc1NC(=O)N1CCN(c2cc(-c3ccccc3)nc3ncnn23)CC1	6	-1	i	0	2	-5	i	0
CCCCCCN1CCN(C2CN(Cc3cn(Cc4ccc(C)cc4)nn3)S(=O)(=O)C2)CC1 (stereo unspecified)	1	-2	i	.	.	-5	i	0
SMILES	MT1-MMP act inh	SENP1 FRET inh	Myeloid diff 2	MIN6 prolif	DAGLB inh	NRP1-CendR mod	Myeloid diff CP1	GFP autofluor
O=C(NCC1CCCCC1)C12CN(Cc3ccccc3)CC1C(c1cccc([N+](=O)[O-])c1)=NO2 (stereo unspecified)	0	-1	+	-7	-15	-6	i	0
COc1ccc(-c2nn(-c3ccccc3)cc2/C=N/Nc2ccc(S(N)(=O)=O)cc2[N+](=O)[O-])cc1OC	15	4	i	-4	5	-10	i	0
CCC(=S)/C=C1\Sc2ccccc2N1CCCS(=O)(=O)O	-1	0	i	-3	0	-12	i	4
CC(C)CNC(=O)NC(=O)COc1ncnc2sccc12	5	-1	+	-2	-3	0	i	0
CCc1ccc(N=C2NC(=O)/C(=C/c3cc(Br)c(OCC(=O)O)c(OC)c3)S2)cc1	0	-4	i	-3	12	-113	.	.
CC(C)C[C@@H](CNCC(=O)[C@H](C)NC(=O)c1[nH]cnc1C(=O)N[C@H](CN)CC(C)C)NC(=O)c1nc[nH]c1C(=O)N[C@@H](C)C(=O)O	3	-1	i	.	-1	0	.	.
Cc1ccc(C(=O)NN2CCOCC2)cc1[N+](=O)[O-]	0	0	i	-1	-1	-1	.	.
COc1ccc(C2(C)NC(=O)N(CC(=O)NCc3ccccc3)C2=O)cc1OC (stereo unspecified)	3	3	i	4	-3	2	.	.
O=C(Nc1ccncc1)c1cccc(S(=O)(=O)N2CCN(c3ccc(F)cc3)CC2)c1	-3	-1	i	0	-2	2	i	1
O=C(Nc1ccc(S(=O)(=O)N2CCCCC2)cc1)C1CCCN(C(=O)c2ccc(Cl)cc2)C1 (stereo unspecified)	1	0	i	0	1	10	i	2
C=CCn1c(C)c(C(C)=O)c(N2CCN(c3ccccc3)CC2)nc1=S	-105	9	+	0	-6	127	i	2
Cc1cc2cc(CN(CC3CCCO3)C(=S)Nc3ccccc3)c(=O)[nH]c2cc1C (stereo unspecified)	-18	0	+	-6	-1	-15	i	5
